Source: ChEMBL document CHEMBL1165938, “An isoaurone and other constituents from Trichosanthes kirilowii seeds inhibit hypoxia-inducible factor-1 and nuclear factor-kappaB” (J Nat Prod, 2010)

Columns and labels:
[1] = target: Hypoxia-inducible factor 1-alpha (Homo sapiens, UniProt Q16665); assay: Inhibition of hypoxia-induced HIF1alpha protein accumulation in human Hep3B cells treated for 30 mins measured after 12 hrs by Western blot analysis; format: functional, cell-based, Hep 3B2; details: for inhibition: Hep 3B2
Summary of the method: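 Hep3B cells (DMEM, 10% FBS, 37 °C) were pretreated with a range of compound concentrations for 30 min, then kept 12 h under normoxia or hypoxia (1% O2, 94% N2, 5% CO2, 37 °C). HIF-1α was detected by western blot with a mouse monoclonal anti-HIF-1α antibody. Topoisomerase-1 was probed as the loading control.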

[2] = Cytotoxicity against human Hep3B cells after 24 hrs by MTT assay; format: cell-based; details: hep 3b2, 24 h
[3] = Inhibition of NF-kappaB activity in human HeLa cells by SEAP reporter assay; format: cell-based
Summary of the method: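 HeLa cells grown in DMEM with 10% FBS and penicillin/streptomycin at 37 °C, 5% CO2. NF-κB activity read by a secreted alkaline phosphatase (SEAP) reporter, with celastrol as positive control. Values are IC50s, mean ± SD from three experiments.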

Hep 3B2 = assay: Inhibition of hypoxia-induced VEGF protein secretion in human Hep3B cells after 16 hrs by ELISA; format: functional, cell-based
Summary of the method: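 Hep3B cells were seeded at 2 × 10^5 per well and exposed to a range of concentrations for 16 h under normoxia or hypoxia (1% O2, 5% CO2, 37 °C). VEGF in the culture supernatant was quantified with a DuoSet sandwich ELISA. 17-DMAG served as positive control. IC50s are mean ± SD from three experiments.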

[4] = Inhibition of hypoxia-induced HIF1alpha protein accumulation in human Hep3B cells treated for 30 mins measured after 12 hrs by Western blot analysis; details: hep 3b2

CC(=O)OC(C)(C)/C=C/C(=O)[C@](C)(O)[C@H]1[C@H](O)C[C@@]2(C)[C@@H]3CC=C4[C@@H](C[C@H](O)C(=O)C4(C)C)[C@]3(C)C(=O)C[C@]12C [CUCURBITACIN B]
IC50 [1]: 270 nM | Activity [2]: Non-toxic

COc1cc(/C=C/c2ccc(OC)c(O)c2)oc(=O)c1
IC50 [3]: 400 nM | IC50 (Hep 3B2): 1040 nM | IC50 [1]: 810 nM | inhibition [1]: Dose-dependent effect | Activity [2]: Non-toxic

CC(=O)OC(C)(C)/C=C/C(=O)[C@](C)(O)[C@H]1[C@H](O)C[C@@]2(C)[C@@H]3CC=C4[C@H](C[C@H](O)C(=O)C4(C)C)[C@]3(C)C(=O)C[C@]12C [CUCURBITACIN B]
IC50 [3]: 61 nM | IC50 (Hep 3B2): 310 nM | inhibition [1]: Dose-dependent effect

CO[C@H]1/C=C\C=C(/C)C(=O)NC2=CC(=O)C(NCCN(C)C)=C(C[C@@H](C)C[C@H](OC)[C@H](O)[C@@H](C)/C=C(\C)[C@@H]1OC(N)=O)C2=O [ALVESPIMYCIN]
IC50 [4]: 57 nM

CC1=C(O)C(=O)C=C2C1=CC=C1[C@@]2(C)CC[C@@]2(C)[C@@H]3C[C@](C)(C(=O)O)CC[C@]3(C)CC[C@]12C [CELASTROL]
IC50 [3]: 150 nM

COc1cc(O)cc2c1/C(=C\c1ccc(O)cc1)C(=O)O2
IC50 [3]: 560 nM | IC50 (Hep 3B2): 930 nM | IC50 [1]: 690 nM | inhibition [1]: Dose-dependent effect | Activity [2]: Non-toxic

CC1=CC(=O)CC(C)(C)[C@@]1(O)/C=C/[C@@H](C)O [BLUMENOL A]
IC50 [3]: 12300 nM | IC50 (Hep 3B2): 26200 nM | IC50 [1]: 15800 nM | Activity [2]: Non-toxic
